Assay results pooled from the literature.
Each line is one published result; the experiments were not run side by side.
Target: Dual specificity protein kinase CLK4 (CLK4, Homo sapiens, UniProt Q9HAZ1)

SMILES	effect on	mode	method	concentration	quantity	value
CC(=O)Nc1c(C(C)=O)c(=O)n(C)c2nc(-c3ccc(Cl)cc3Cl)c(-c3ccc(Cl)cc3)cc12	cell-free assay		competition with immobilised ligand	1 µM	remaining binding	100%
O=C1Nc2ccc(Cl)cc2C1=Cc1cc(Cl)c(O)c(Cl)c1	cell-free assay			0.5 µM	remaining signal	60.7%
CC(C)(O)[C@H]1CC[C@H](Nc2ccc3ncc(-c4cccc(C(F)(F)F)c4)n3n2)CC1	enzyme activity	inhibitor		1 µM	remaining activity	21.3%
CCN(CC)CCNC(=O)c1c(C)[nH]c(/C=C2\C(=O)Nc3ccc(F)cc32)c1C	cell-free assay			0.5 µM	remaining signal	26.3%
CC(C)(C)c1nc(-c2cccc(NS(=O)(=O)c3c(F)cccc3F)c2F)c(-c2ccnc(N)n2)s1	enzyme activity	inhibitor	radiometric	1 µM	remaining activity	74%
O=C(Nc1cnn(-c2csc(C(=O)NC3COC3)c2)c1)Nc1c(F)cccc1Cl	enzyme activity	inhibitor		5 µM	remaining activity	93.2%
COc1cc(Cl)c(C(=O)N[C@@H](CN[C@H]2CC[C@@H](N)CC2)Cc2ccc(C#N)cc2)cc1-c1ccc(CN[C@H](C)c2ccc(C)cc2)o1	enzyme activity	inhibitor		1 µM	remaining activity	103%
COc1cc(-c2cc(-c3ccc(N4CCNCC4)cc3)cnc2C)cc(OC)c1OC	enzyme activity	inhibitor		0.1 µM	inhibition	1%
N#CCCc1ccc2c(c1)-c1[nH]c3ccc([N+](=O)[O-])cc3c1CC(=O)N2	cell-free assay			0.5 µM	remaining signal	77.1%
Cn1cncc1C1=CN(c2ncnc3[nH]cnc23)CCS1	enzyme activity	inhibitor	radiometric	50 nM	inhibition	27.1%
C[C@@H]1CN(c2cc(-c3nn(C)c4ccc(OC5(C)CC5)cc34)ncn2)C[C@H](C)O1	cell-free assay		competition with immobilised ligand	1 µM	remaining binding	100%
Nc1ncnc2occ(-c3ccc(NC(=O)Nc4cc(C(F)(F)F)ccc4F)cc3)c12	cell-free assay	inhibitor		20 µM	remaining signal	5.8%
CCCCN(CCCC)C(=O)CN1C[C@@H](c2cc(OC)c3c(c2)OCO3)[C@H](C(=O)O)[C@H]1CC(C)(C)CCC	cell-free assay		competition with immobilised ligand	1 µM	remaining binding	72.4%
Cn1cnc(Br)c1C1=CN(c2ncnc3[nH]cnc23)CCS1	enzyme activity	inhibitor	radiometric	50 nM	inhibition	24%
FC(F)(F)c1ccc2c(c1)nc(-c1cccnc1)n2C1CC1	cell-free assay		competition with immobilised ligand	1 µM	remaining binding	100%
O=C(CSc1nc2nccnc2c(=O)n1CCc1ccccc1)Nc1nccs1	enzyme activity	inhibitor		10 µM	inhibition	5%
CS(=O)(=O)N1CCCC(NC(=O)[C@H](CCC2CCCCC2)NC(=O)c2ccc(CNc3ncnc4c3nnn4-c3ccccc3)cc2)C1 (some centres unmarked)	cell-free assay		competition with immobilised ligand	0.1 µM	remaining binding	85%
CNC(=O)c1cc(Oc2ccc(NC(=O)Nc3ccc(Cl)c(C(F)(F)F)c3)cc2)ccn1	cell-free assay			0.5 µM	remaining signal	95.2%
O=C(Nc1cccnn1)N1CCC(=Cc2cccc(Oc3ccc(C(F)(F)F)cn3)c2)CC1	cell-free assay		competition with immobilised ligand	1 µM	remaining binding	70%
Cc1cc(NC(=O)c2cccc3cc(-c4cccc5[nH]nc(N)c45)ccc23)ccc1F	enzyme activity	inhibitor		0.1 µM	activity vs control	90%
